Calls of active or inactive are those of the source. No cut-off for these calls is given here.
What was measured:
[1] = test system: U-251; assay: Cytotoxicity against human U251 cells assessed as growth inhibition after 48 hrs by SRB assay; assay type: functional; settings: U-251, 48 h
[2] = test system: OVCAR-5; assay: Cytotoxicity against human OVCAR5 cells assessed as growth inhibition after 48 hrs by SRB assay; assay type: functional; settings: OVCAR-5, 48 h
[3] = test system: SNB-75; assay: Cytotoxicity against human SNB75 cells assessed as growth inhibition after 48 hrs by SRB assay; assay type: functional; settings: SNB-75, 48 h
[4] = test system: M14; assay: Cytotoxicity against human M14 cells assessed as growth inhibition after 48 hrs by SRB assay; assay type: functional; settings: M14, 48 h
[5] = test system: BT-549; assay: Cytotoxicity against human BT549 cells assessed as growth inhibition after 48 hrs by SRB assay; assay type: functional; settings: BT-549, 48 h
[6] = test system: TK-10; assay: Cytotoxicity against human TK10 cells assessed as growth inhibition after 48 hrs by SRB assay; assay type: functional; settings: TK-10, 48 h
[7] = test system: NCI-H23; assay: Cytotoxicity against human NCI-H23 cells assessed as growth inhibition after 48 hrs by SRB assay; assay type: functional; settings: NCI-H23, 48 h
[8] = test system: MDA-MB-231; assay: Cytotoxicity against human MDA-MB-231 cells assessed as growth inhibition after 48 hrs by SRB assay; assay type: functional; settings: MDA-MB-231, 48 h
[9] = test system: ACHN; assay: Cytotoxicity against human ACHN cells assessed as growth inhibition after 48 hrs by SRB assay; assay type: functional
[10] = test system: OVCAR-8; assay: Cytotoxicity against human OVCAR8 cells assessed as growth inhibition after 48 hrs by SRB assay; assay type: functional; settings: OVCAR-8, 48 h
[11] = test system: SW-620; assay: Cytotoxicity against human SW620 cells assessed as growth inhibition after 48 hrs by SRB assay; assay type: functional; settings: SW-620, 48 h
[12] = biological target: Tubulin (Bos taurus, UniProt Q6B856+Q862L2+Q862F3); assay: Inhibition of tubulin assembly in bovine brain […] assessed as reduction in turbidity increase preincubated for 15 mins followed by GTP addition measured for 20 mins by spectrophotometric analysis
How it was run: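 Purified bovine brain tubulin, 1.0 mg/mL (10 µM), was preincubated 15 min at 30 °C in 0.8 M monosodium glutamate (pH 6.6) with compound and 4% DMSO. Mixtures were chilled and 0.4 mM GTP added. Turbidity was followed for 20 min at 30 °C. IC50 is the concentration halving the turbidity increase, interpolated between tested concentrations.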

[13] = test system: SF-539; assay: Cytotoxicity against human SF539 cells assessed as growth inhibition after 48 hrs by SRB assay; assay type: functional; settings: SF-539, 48 h
[14] = test system: HeLa; assay: Antiproliferative activity against human HeLa cells after 48 hrs by SRB assay; assay type: functional, cell-based
How it was run: (§1)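 SRB assay; IC50 is the mean of three independent experiments, each run in triplicate. Cells were kept at 37 °C under 5% CO2. HeLa and SK-OV-3 lines (parental and MDR1-M6/6) were grown in Basal Medium Eagle with 10% FBS, 1% GlutaMAX and 50 µg/mL gentamycin. HeLa WTβIII was grown in DMEM with 10% FBS.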

[15] = test system: SK-OV-3; assay: Antiproliferative activity against multidrug resistant human SKOV3 cells expressing MDR1-M6/6 after 48 hrs by SRB assay; assay type: functional, cell-based; settings: SK-OV-3, 48 h; how it was run: as §1
[16] = test system: 786-0; assay: Cytotoxicity against human 786-0 cells assessed as growth inhibition after 48 hrs by SRB assay; assay type: functional; settings: 786-0, 48 h
[17] = test system: HT-29; assay: Cytotoxicity against human HT-29 cells assessed as growth inhibition after 48 hrs by SRB assay; assay type: functional; settings: HT-29, 48 h
[18] = test system: RPMI-8226; assay: Cytotoxicity against human RPMI8226 cells assessed as growth inhibition after 48 hrs by SRB assay; assay type: functional; settings: RPMI-8226, 48 h
[19] = test system: NCI/ADR-RES; assay: Cytotoxicity against human NCI-ADR-RES cells assessed as growth inhibition after 48 hrs by SRB assay; assay type: functional
[20] = biological target: Tubulin (Bos taurus) (UniProt Q6B856+Q862L2+Q862F3); assay: Inhibition of [3H]colchicine binding to tubulin in bovine brain homogenate at 5 uM incubated for 10 mins by DEAE-cellulose filter assay; assay type: tissue-based
[21] = test system: KM12; assay: Cytotoxicity against human KM12 cells assessed as growth inhibition after 48 hrs by SRB assay; assay type: functional; settings: KM12, 48 h
[22] = test system: SK-OV-3; assay: Cytotoxicity against human SKOV3 cells assessed as growth inhibition after 48 hrs by SRB assay; assay type: functional, cell-based; settings: SK-OV-3, 48 h; how it was run: as §1
[23] = test system: RXF 393; assay: Cytotoxicity against human RXF393 cells assessed as growth inhibition after 48 hrs by SRB assay; assay type: functional; settings: RXF 393, 48 h
[24] = test system: HL-60(TB); assay: Cytotoxicity against human HL-60(TB) cells assessed as growth inhibition after 48 hrs by SRB assay; assay type: functional; settings: HL-60, 48 h
[25] = test system: UACC-62; assay: Cytotoxicity against human UACC62 cells assessed as growth inhibition after 48 hrs by SRB assay; assay type: functional; settings: UACC-62, 48 h
[26] = test system: COLO 205; assay: Cytotoxicity against human COLO205 cells assessed as growth inhibition after 48 hrs by SRB assay; assay type: functional; settings: COLO 205, 48 h
[27] = test system: PC-3; assay: Cytotoxicity against human PC3 cells assessed as growth inhibition after 48 hrs by SRB assay; assay type: functional; settings: PC-3, 48 h
[28] = test system: HeLa; assay: Relative ratio of IC50 for human HeLa cells expressing wild type beta3 tubulin to IC50 for human HeLa cells; assay type: functional
[29] = test system: MDA-MB-468; assay: Cytotoxicity against human MDA-MB-468 cells assessed as growth inhibition after 48 hrs by SRB assay; assay type: functional; settings: MDA-MB-468, 48 h
[30] = test system: SK-MEL-28; assay: Cytotoxicity against human SK-MEL-28 cells assessed as growth inhibition after 48 hrs by SRB assay; assay type: functional; settings: SK-MEL-28, 48 h
[31] = test system: NCI-H460; assay: Cytotoxicity against human NCI-H460 cells assessed as growth inhibition after 48 hrs by SRB assay; assay type: functional; settings: NCI-H460, 48 h
[32] = test system: MDA-MB-435; assay: Antitumor activity against human MDA-MB-435 cells xenografted in nude mouse assessed as tumor growth inhibition at 60 mg/kg, ip dosed on day 0 to 2 and 50 mg/kg, ip on day 8 relative to control
[33] = test system: HeLa; assay: Antiproliferative activity against multidrug resistant human HeLa cells expressing wild type beta3 tubulin after 48 hrs by SRB assay; assay type: functional, cell-based; how it was run: as §1
[34] = test system: SN12C; assay: Cytotoxicity against human SN12C cells assessed as growth inhibition after 48 hrs by SRB assay; assay type: functional
[35] = test system: HCC 2998; assay: Cytotoxicity against human HCC2998 cells assessed as growth inhibition after 48 hrs by SRB assay; assay type: functional; settings: HCC 2998, 48 h
[36] = test system: K562; assay: Cytotoxicity against human K562 cells assessed as growth inhibition after 48 hrs by SRB assay; assay type: functional; settings: K562, 48 h
[37] = test system: HeLa; assay: Cell cycle arrest in human HeLa cells assessed as accumulation at G2/M phase at 5 times IC50 after 18 hrs by flow cytometry (reference value: 17.11 +/- 1.09%); assay type: functional

In the case of COc1ccc(N(C)c2ncnc3occ(C)c23)cc1, the GI50 [1] is reported as under 10 nM, the GI50 [2] is reported as 12.8 nM and the GI50 [3] is reported as under 10 nM. It also gave a GI50 [4] of under 10 nM, a GI50 [5] of 59.6 nM and a GI50 [6] of 75.3 nM. For the same molecule, the GI50 [7] was under 10 nM, the GI50 [8] was under 10 nM and the GI50 [9] was 22.5 nM. The GI50 [10] was under 10 nM, the GI50 [11] was under 10 nM and the IC50 [12] was 3300 nM. For the same molecule, the GI50 [13] was under 10 nM, the IC50 [14] was 9.5 nM and the IC50 [15] was 8.4 nM. It also gave a GI50 [16] of under 10 nM, a GI50 [17] of under 10 nM and a GI50 [18] of under 10 nM. It also gave a GI50 [19] of under 10 nM, an inhibition [20] of 96% and a GI50 [21] of under 10 nM. For the same molecule, the GI50 [22] was under 10 nM, the IC50 [22] was 7.7 nM and the GI50 [23] was under 10 nM. It also gave a GI50 [24] of under 10 nM, a GI50 [25] of 29.6 nM and a GI50 [26] of under 10 nM. For the same molecule, the GI50 [27] was under 10 nM, the “Ratio IC50” value [28] was 0.9 and the GI50 [29] was under 10 nM. For the same molecule, the GI50 [30] was under 10 nM, the GI50 [31] was under 10 nM and the TGI [32] was “Active”. For the same molecule, the IC50 [33] was 8.1 nM, the GI50 [34] was under 10 nM and the GI50 [35] was under 10 nM. For the same molecule, the GI50 [36] was under 10 nM and the Activity [37] was 66.99%.

Reference: ChEMBL document CHEMBL4477200, “Design, Synthesis, and Preclinical Evaluation of 4-Substituted-5-methyl-furo[2,3-d]pyrimidines as Microtubule Targeting Agents That Are Effective against Multidrug Resistant Cancer Cells” (J Med Chem, 2016)
